From ChEMBL document CHEMBL4765483 (J Med Chem, 2021) come the findings set out here.

One assay has as its target T1, Adenosine receptor A2b (Homo sapiens, UniProt P29275).
T1 sequence (P29275 whole entry): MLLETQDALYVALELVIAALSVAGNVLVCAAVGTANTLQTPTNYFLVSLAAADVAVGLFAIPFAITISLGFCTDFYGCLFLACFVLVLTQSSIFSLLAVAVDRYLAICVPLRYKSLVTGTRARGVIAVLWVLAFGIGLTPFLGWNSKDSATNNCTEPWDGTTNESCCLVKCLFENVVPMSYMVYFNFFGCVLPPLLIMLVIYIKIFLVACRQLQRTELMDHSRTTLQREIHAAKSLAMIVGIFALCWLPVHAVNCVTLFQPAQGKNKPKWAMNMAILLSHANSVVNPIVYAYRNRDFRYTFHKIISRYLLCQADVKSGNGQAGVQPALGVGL
Briefly: Displacement of [3H]DPCPX from human adenosine A2B receptor expressed in HEK293 cell membranes incubated for 30 mins by scintillation counting method. Details: species or system Cell membrane.

Assay [1] has as its target T2, Adenosine receptor A1 (Homo sapiens) (UniProt P30542).
T2 sequence (whole entry): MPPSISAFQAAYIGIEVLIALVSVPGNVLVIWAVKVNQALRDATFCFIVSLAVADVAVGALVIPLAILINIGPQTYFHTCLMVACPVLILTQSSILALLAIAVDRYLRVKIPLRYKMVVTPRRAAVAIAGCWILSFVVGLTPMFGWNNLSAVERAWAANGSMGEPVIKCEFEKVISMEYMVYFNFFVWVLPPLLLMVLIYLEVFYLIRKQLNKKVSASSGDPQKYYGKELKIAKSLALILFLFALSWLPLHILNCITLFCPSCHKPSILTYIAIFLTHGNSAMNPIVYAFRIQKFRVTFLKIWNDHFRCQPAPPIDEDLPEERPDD
Briefly: Displacement of [3H]DPCPX from human adenosine A1 receptor expressed in CHO cell membranes at 1 uM incubated for 60 mins by scintillation counting method. To be noted: Cell membrane. (In general: Loss of bound radioactivity is the signal in a displacement assay; it reports binding, not function.)

The target in assay [2] is Adenosine receptor A2a (Homo sapiens) (UniProt P29274). Briefly: Displacement of [3H]ZM2421385 from adenosine A2A receptor expressed in human HeLa cell membranes at 1 uM incubated for 30 mins by scintillation counting method. To be noted: Cell membrane.
The target in assay [3] is T3, Adenosine receptor A2b (Homo sapiens) (UniProt P29275).
T3 sequence (whole entry): T1 sequence (P29275 whole entry)
Description: Displacement of [3H]DPCPX from human adenosine A2B receptor expressed in HEK293 cell membranes at 1 uM incubated for 30 mins by scintillation counting method. To be noted: Cell membrane.

The target in assay [4] is T4, Adenosine receptor A3 (Homo sapiens) (UniProt P0DMS8).
T4 sequence (whole entry): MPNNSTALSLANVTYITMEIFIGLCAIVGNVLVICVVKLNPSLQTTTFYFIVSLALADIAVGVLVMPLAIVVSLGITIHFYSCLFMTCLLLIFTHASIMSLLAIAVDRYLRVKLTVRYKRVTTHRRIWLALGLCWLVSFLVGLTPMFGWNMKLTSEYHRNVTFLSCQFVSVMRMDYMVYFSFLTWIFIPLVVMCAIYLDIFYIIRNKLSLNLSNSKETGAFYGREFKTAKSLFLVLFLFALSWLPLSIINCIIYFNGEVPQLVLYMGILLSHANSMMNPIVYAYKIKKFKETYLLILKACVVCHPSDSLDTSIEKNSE
Briefly: Displacement of [3H]NECA from adenosine A3 receptor expressed in human HeLa cell membranes at 1 uM incubated for 180 mins by scintillation counting method. To be noted: Cell membrane. Put shortly: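 hA3AR in HeLa membranes (3 pmol/mg protein) with 10 nM [3H]NECA (KD 8.7 nM); nonspecific binding with 100 μM R-PIA; incubated 180 min at 25 °C, washed, filtered, radioactivity counted.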

Sequence of Adenosine receptor A2a (Homo sapiens) (P29274 whole entry): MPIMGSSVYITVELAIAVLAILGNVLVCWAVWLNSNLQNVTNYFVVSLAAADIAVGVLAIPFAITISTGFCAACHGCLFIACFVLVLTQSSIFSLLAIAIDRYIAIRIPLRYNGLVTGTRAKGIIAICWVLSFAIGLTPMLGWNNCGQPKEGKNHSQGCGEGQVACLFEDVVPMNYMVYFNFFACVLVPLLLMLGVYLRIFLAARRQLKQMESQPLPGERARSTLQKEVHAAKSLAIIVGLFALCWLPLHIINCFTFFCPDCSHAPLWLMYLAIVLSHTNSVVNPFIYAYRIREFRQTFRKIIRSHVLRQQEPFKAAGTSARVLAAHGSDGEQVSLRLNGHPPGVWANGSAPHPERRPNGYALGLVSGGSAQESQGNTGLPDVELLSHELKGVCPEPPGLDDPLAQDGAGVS

For orientation: Ki means the dissociation constant of the complex between target and ligand, obtained from inhibition or displacement. As for `CCOC(=O)C1=C(C)N=C(S)NC1c1cccs1` (racemic), the affinity on Adenosine receptor A2b corresponds to a Ki of 3250 nM.
Still for that read-out and setting: the same measure for `CC1=C(C(=O)OC(C)C)C(c2ccsc2)NC(=S)N1` (racemic): 315 nM.
As usually defined, the inhibition is the drop in the measured response relative to a control, in per cent. Lower therefore signals a weak effect. With `CC1=C(C(=O)NC(C)C)C(c2cccs2)NC(=O)N1` (racemic), the inhibition was 2% in assay [1], 22% in assay [2], 40% in assay [3] (filed as antagonist) and 1% in assay [4].
`CC1=C(C(=O)NC(C)C)C(c2ccsc2)NC(=O)N1` (racemic): the inhibition in assay [1] stood at 8%; in assay [2], 1%; in assay [3], 3%; in assay [4], 1%.
In the case of `CC1=C(C(=O)OC2CCCC2)C(c2cccs2)NC(=O)N1` (racemic), the inhibition in assay [1] turned out to be 9%; in assay [2] it was 20%; in assay [3], 1%; in assay [4] it was 1%.
`CC1=C(C(=O)OC2CCCCC2)C(c2ccco2)NC(=O)N1` (racemic): the inhibition is 1% in assay [1], 5% in assay [2], 1% in assay [3] and 4% in assay [4].
As for `CC1=C(C(=O)OC2CCCCC2)C(c2cccs2)NC(=O)N1` (racemic), the inhibition in assay [1] was found to be 7%; in assay [2] it was 14%; in assay [3] it was 3%; in assay [4] it was 1%.
In the same order, the values of `CC1=C(C(=O)OC2CCCCC2)C(c2ccoc2)NC(=O)N1` (racemic) are 15%, 3%, 4% and 1%.
In the same order, the values of `CC1=C(C(=O)OC2CCCCC2)C(c2ccsc2)NC(=O)N1` (racemic) are 8%, 2%, 4% and 1%.
In the same order, the values of `CC1=C(C(=O)SC(C)C)C(c2ccco2)NC(=O)N1` (racemic) are 5%, 2%, 22% and 1%.
As to `CC1=C(C(=O)SC(C)C)C(c2cccs2)NC(=O)N1` (racemic), the inhibition in assay [1], in assay [2], in assay [3] and in assay [4] was 1% throughout.
`CC1=C(C(=O)SC(C)C)C(c2ccsc2)NC(=O)N1` (racemic): the inhibition was 24% in assay [1], 2% in assay [2], 14% in assay [3] and 1% in assay [4].
The like results for `CC1=C(C(N)=O)C(c2cccs2)NC(=O)N1` (racemic) were, in that order, 2%, 1%, 3% and 1%.
The like results for `CC1=C(C(N)=O)C(c2ccsc2)NC(=O)N1` (racemic) were, in that order, 2%, 18%, 1% and 1%.
Turning to `CC1=C(c2ncc(C)o2)C(c2cccs2)NC(=O)N1` (racemic), the inhibition in assay [1] was found to be 21%; in assay [2], 7%; in assay [3] (filed as antagonist), 45%; in assay [4] it was 1%.
Regarding `CCC(C)OC(=O)C1=C(C)NC(=O)NC1c1cccs1` (racemic), the inhibition in assay [1] was 5%; in assay [2] it was 2%; in assay [3], 7%; in assay [4], 7%.
As to `CCC(C)OC(=O)C1=C(C)NC(=O)NC1c1ccsc1` (racemic), the inhibition in assay [1] is 5%; in assay [2] it was 1%; in assay [3] it was 39%; in assay [4] it was 7%.
In the same order, the values of `CCC(CC)OC(=O)C1=C(C)NC(=O)NC1c1ccco1` (racemic) are 2%, 3%, 35% and 1%.
With `CCC(CC)OC(=O)C1=C(C)NC(=O)NC1c1cccs1` (racemic), the inhibition in assay [1] was 13%; in assay [2] it was 4%; in assay [3], 6%; in assay [4], 1%.
The like results for `CCC(CC)OC(=O)C1=C(C)NC(=O)NC1c1ccoc1` (racemic) were, in that order, 17%, 2%, 28% and 5%.
`CCC(CC)OC(=O)C1=C(C)NC(=O)NC1c1ccsc1` (racemic): the inhibition in assay [1] was 22%; in assay [2], 1%; in assay [3] it was 26%; in assay [4] it was 6%.
The like results for `CCN(CC)C(=O)C1=C(C)NC(=O)NC1c1cccs1` (racemic) were, in that order, 13%, 15%, 22% and 31%.
Turning to `CCN(CC)C(=O)C1=C(C)NC(=O)NC1c1ccsc1` (racemic), the inhibition was 11% in assay [1], 9% in assay [2], 11% in assay [3] and 35% in assay [4].
As to `CCNC(=O)C1=C(C)NC(=O)NC1c1cccs1` (racemic), the inhibition worked out at 1% in assay [1], 1% in assay [2], 1% in assay [3] and 4% in assay [4].
As to `CCNC(=O)C1=C(C)NC(=O)NC1c1ccsc1` (racemic), the inhibition in assay [1] worked out at 3%; in assay [2], 17%; in assay [3], 1%; in assay [4], 1%.
On to `CCOP(=O)(OCC)C1=C(C)NC(=O)NC1c1ccco1` (racemic), for which the inhibition in assay [1] stood at 3%; in assay [2], 4%; in assay [3], 2%; in assay [4] it was 4%.
As for `CCOP(=O)(OCC)C1=C(C)NC(=O)NC1c1cccs1` (racemic), the inhibition in assay [1] worked out at 2%; in assay [2], 5%; in assay [3], 7%; in assay [4], 5%.
In the case of `CCOP(=O)(OCC)C1=C(C)NC(=O)NC1c1ccoc1` (racemic), the inhibition in assay [1] was 1%; in assay [2], 8%; in assay [3] it was 3%; in assay [4] it was 2%.
Consider `CCOP(=O)(OCC)C1=C(C)NC(=O)NC1c1ccsc1` (racemic), for which the inhibition in assay [1] came out at 4%; in assay [2], 3%; in assay [3] it was 1%; in assay [4], 1%.
In the case of `CCSC(=O)C1=C(C)NC(=O)NC1c1ccco1` (racemic), the inhibition came out at 6% in assay [1], 2% in assay [2], 29% in assay [3] and 14% in assay [4].
Take `CCSC(=O)C1=C(C)NC(=O)NC1c1cccs1` (racemic): the inhibition in assay [1] was determined as 6%; in assay [2] it was 8%; in assay [3] it was 1%; in assay [4] it was 1%.
On to `CCSC(=O)C1=C(C)NC(=O)NC1c1ccoc1` (racemic), for which the inhibition in assay [1] was 3%; in assay [2], 1%; in assay [3] it was 1%; in assay [4], 1%.
In the case of `CCSC(=O)C1=C(C)NC(=O)NC1c1ccsc1` (racemic), the inhibition in assay [1] is 11%; in assay [2], 1%; in assay [3], 17%; in assay [4], 2%.
